In the library only some 5.9% were active in any assay of this set; here they are far more common.
Pf Dd2 growth: P. falciparum Dd2 growth inhibition. 2.3% of 94,000 active. AID 1159554. activity change, % at 10 µM. SYBR Green, 72 h; active compounds read low; in the data active = activity change below about -80%; inconclusive = no clear call, values can overlap the other calls
KDM4C inh: blocks human GASC-1 (KDM4C) demethylase activity; Q9H3R0; GST-KDM4C 2-372, H3K9me3 peptide, LANCE TR-FRET; inhibition, % at 12.5 µM; 0.15% of 96,000 active;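 active = mean replicate inhibition above about 25%, with at least 55% of replicates also reaching it, limit read from the data, passing the limit was not always enough; inconclusive = only one of those two conditions met; inactive = neither condition met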
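Material: N-terminal GST-fused human GASC-1 (KDM4C) fragment, residues 2-372. Input: 10 nM enzyme. Incubation: enzyme reaction 30 min, then detection 60 min, both room temperature. Doses: one test concentration per compound. Read-out basis: inhibition from TR-FRET ratio decrease. Detection: LANCE TR-FRET, excitation 340 nm, emissions 618 and 671 nm.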
T cruzi growth-1: blocks T. cruzi growth in NIH3T3 culture | T. cruzi beta-gal in NIH3T3, GalScreen luminescence, 90 h | inhibition, % at 8.34 µM | 5.9% of 77,000 active;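 active = mean inhibition above about 93%, with at least 55% of replicates each passing it, limit read from the data, passing the limit was not always enough; inconclusive = only one of those two conditions holds; inactive = neither condition holds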
IDH1 R132H inh: inhibitors of human IDH1 R132H. AID 624101. O75874. IDH1 R132H reductase, diaphorase/resazurin fluorescence, 60 min. inhibition, % at 10 µM. 0.18% of 70,000 active; in the data active = inhibition above about 34%; inconclusive = no clear call, values can overlap the other calls; inactive = below about 11%;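 note: 0% = DMSO and 100% = no enzyme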
Target sequence (O75874 whole entry R132H): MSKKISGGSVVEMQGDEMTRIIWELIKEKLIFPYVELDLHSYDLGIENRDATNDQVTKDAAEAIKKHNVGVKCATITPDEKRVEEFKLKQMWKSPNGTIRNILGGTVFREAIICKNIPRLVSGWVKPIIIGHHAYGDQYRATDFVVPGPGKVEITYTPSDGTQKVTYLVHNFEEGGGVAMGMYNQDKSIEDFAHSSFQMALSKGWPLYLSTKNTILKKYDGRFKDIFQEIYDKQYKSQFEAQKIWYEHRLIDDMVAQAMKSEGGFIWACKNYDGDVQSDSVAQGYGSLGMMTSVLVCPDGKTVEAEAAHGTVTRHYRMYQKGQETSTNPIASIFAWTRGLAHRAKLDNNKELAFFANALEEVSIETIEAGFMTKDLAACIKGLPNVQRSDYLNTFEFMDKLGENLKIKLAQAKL
T cruzi growth-2: inhibitors of T. cruzi proliferation. shares compounds with T cruzi growth-1. 72% of 5,600 active. inhibition, % at 8.35 µM. AID 651739. T. cruzi beta-gal in NIH3T3, GalScreen luminescence, 90 h;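 active = mean replicate inhibition above about 95% and at least 55% of replicates individually reaching it, limit read from the data; inconclusive = only one of the two criteria is met; inactive = neither criterion is met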
T cruzi growth-3: blocks T. cruzi growth in NIH3T3 host cells; shares compounds with T cruzi growth-1; T. cruzi beta-gal in NIH3T3, GalScreen luminescence, 90 h; inhibition, % at 2.09 µM; AID 651740; 21% of 5,600 active;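 active = mean inhibition above about 95%, with at least 55% of replicates also reaching it, limit read from the data; inconclusive = meets just one of the two conditions; inactive = meets neither condition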;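 note: plate controls were neutral control median for no effect and positive control median for full effect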
NIH3T3 tox: NIH/3T3 (mouse) viability loss; shares compounds with T cruzi growth-1; NIH/3T3 viability, CellTiter-Glo ATP luminescence, 90 h; cytotoxicity (signal decrease), % at 8.35 µM; 14% of 5,600 active;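 active = mean signal decrease across replicates above about 35% based on untreated-well scatter, with enough replicates individually passing, limit read from the data; inconclusive = no rule stated though some were filed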;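 note: 0% = median of neutral control wells and 100% = median of positive control wells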
3T3 cytotox 2: cytotoxicity in mouse NIH/3T3 fibroblasts; shares compounds with T cruzi growth-1; NIH/3T3 viability, CellTiter-Glo ATP luminescence, 90 h; inhibition, % at 24.9 µM; 56% of 5,600 active; AID 651744;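 active = mean loss of cell viability signal at or above a set limit, and enough replicates individually reaching it; inconclusive = meets only the mean limit or only the replicate share; inactive = meets neither condition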;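 note: 0% = median of neutral control wells and 100% = median of positive control wells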
The depositor's hits bear a star.

Screening CCC(=O)c1cn(CC(=O)Nc2cccc(C(F)(F)F)c2)c2ccccc12 returned IDH1 R132H inh 0.
`O=C(Nc1ccccc1C(=O)O)c1cccc(S(=O)(=O)NCc2ccccc2)c1` gave IDH1 R132H inh -1.
For COc1ccc(CN(C)C[C@@H]2OCCCC[C@@H](C)Oc3ccc(NS(=O)(=O)c4ccc(Cl)cc4)cc3C(=O)N([C@@H](C)CO)C[C@@H]2C)cc1 the results were Pf Dd2 growth -35, KDM4C inh 0, T cruzi growth-1 inconclusive, IDH1 R132H inh 2, T cruzi growth-2 inconclusive, T cruzi growth-3 58, NIH3T3 tox 30 and 3T3 cytotox 2 107*.
For C[C@@H]1CN([C@H](C)CO)C(=O)c2cc(/C=C/c3ccccc3)cnc2O[C@H]1CN(C)Cc1ccccc1 the results were Pf Dd2 growth -38, KDM4C inh 1, T cruzi growth-1 114*, IDH1 R132H inh 0, T cruzi growth-2 113*, T cruzi growth-3 98*, NIH3T3 tox 13 and 3T3 cytotox 2 105*.
For Cc1ccc(S(=O)(=O)Nc2ccc3c(c2)C(=O)N([C@H](C)CO)C[C@H](C)[C@@H](CN(C)Cc2ccc4c(c2)OCO4)OCCCC[C@@H](C)O3)cc1 the results were Pf Dd2 growth -35, KDM4C inh -1 and T cruzi growth-1 37.
Screening C[C@H](CO)N1C[C@H](C)[C@H](CN(C)S(=O)(=O)c2ccc(F)cc2)Oc2ncc(C#Cc3ccc(F)cc3)cc2C1=O returned Pf Dd2 growth -30, KDM4C inh -2, T cruzi growth-1 113*, IDH1 R132H inh 1, T cruzi growth-2 108*, T cruzi growth-3 48, NIH3T3 tox 34 and 3T3 cytotox 2 36*.
Screening C[C@@H]1CN([C@@H](C)CO)S(=O)(=O)c2ccc(/C=C/c3ccccc3)cc2O[C@@H]1CN(C)C(=O)NC1CCCC1 returned Pf Dd2 growth -20, KDM4C inh -2, T cruzi growth-1 inconclusive, IDH1 R132H inh 1, T cruzi growth-2 102*, T cruzi growth-3 82, NIH3T3 tox 3 and 3T3 cytotox 2 26*.
Screening Cc1cc(C)nc(Nc2n[nH]c(CSc3nc4ccccc4s3)n2)n1 returned IDH1 R132H inh 0.
Screening C[C@@H]1CN([C@H](C)CO)C(=O)c2cc(NC(=O)Nc3ccc4c(c3)OCO4)ccc2O[C@@H](C)CCCCO[C@@H]1CN(C)C(=O)C1CCCCC1 returned Pf Dd2 growth -78, KDM4C inh -1, T cruzi growth-1 18 and IDH1 R132H inh -1.
CC(C)C#Cc1ccc([C@@H]2[C@H](C#N)N(C(=O)c3cccc(F)c3)[C@H]2CO)cc1 was read as Pf Dd2 growth -28, KDM4C inh 3, T cruzi growth-1 inconclusive, T cruzi growth-2 92, T cruzi growth-3 106*, NIH3T3 tox 16 and 3T3 cytotox 2 78*.
`CC(C)CC#Cc1ccc2c(c1)O[C@H](CN(C)S(=O)(=O)c1cccc(F)c1)[C@H](C)CN([C@@H](C)CO)S2(=O)=O` gave Pf Dd2 growth -54, KDM4C inh -3, T cruzi growth-1 118*, IDH1 R132H inh 8, T cruzi growth-2 88, T cruzi growth-3 100*, NIH3T3 tox 13 and 3T3 cytotox 2 60*.
Screening C[C@@H]1CN([C@@H](C)CO)C(=O)c2cc(NS(=O)(=O)c3ccccc3)ccc2O[C@H]1CN(C)Cc1ccc(C(F)(F)F)cc1 returned Pf Dd2 growth 10, KDM4C inh 0 and T cruzi growth-1 94.
O=C(CSc1n[nH]c(-c2ccccc2)n1)Nc1ccc(F)cc1 was read as IDH1 R132H inh 0.
C/C1=C/CC/C(CO)=C\[C@H]2OC(=O)C(CN3CCCC3C(=O)O)[C@@H]2[C@@H](OC(=O)C(C)CO)C1 (stereo partly drawn) was read as IDH1 R132H inh 1.
`C[C@@H]1CN([C@@H](C)CO)C(=O)c2cc(NC(=O)Nc3ccc(F)cc3)ccc2O[C@@H](C)CCCCO[C@H]1CN(C)S(=O)(=O)c1ccccc1` gave Pf Dd2 growth -73, KDM4C inh 0, T cruzi growth-1 106*, T cruzi growth-2 112*, T cruzi growth-3 -49, NIH3T3 tox 14 and 3T3 cytotox 2 5.
`CC(C)(O)C#Cc1ccc([C@@H]2[C@@H](CO)N3CCCCN(C(=O)c4cccc(F)c4)C[C@H]23)cc1` gave Pf Dd2 growth 16, KDM4C inh 2, T cruzi growth-1 120*, T cruzi growth-2 93, T cruzi growth-3 -4, NIH3T3 tox -7 and 3T3 cytotox 2 19.
For CC(C)C#Cc1ccc2c(c1)O[C@@H](CN(C)C(=O)c1cccc(F)c1)[C@H](C)CN([C@H](C)CO)S2(=O)=O the results were Pf Dd2 growth -70, KDM4C inh -3, T cruzi growth-1 103*, IDH1 R132H inh 0, T cruzi growth-2 103*, T cruzi growth-3 38, NIH3T3 tox 56* and 3T3 cytotox 2 63*.
CC(C)NC(=O)Nc1ccc2c(c1)C(=O)N([C@H](C)CO)C[C@@H](C)[C@H](CN(C)C(=O)NC1CCCCC1)OCCCC[C@@H](C)O2 was read as Pf Dd2 growth -41, KDM4C inh -2, T cruzi growth-1 96*, T cruzi growth-2 93, T cruzi growth-3 41, NIH3T3 tox 5 and 3T3 cytotox 2 6.
Screening COc1ccccc1-c1ccc2c(c1)O[C@H](CN(C)S(=O)(=O)c1ccc(F)cc1)[C@H](C)CN([C@H](C)CO)S2(=O)=O returned Pf Dd2 growth -37, KDM4C inh -1, T cruzi growth-1 102*, IDH1 R132H inh 0, T cruzi growth-2 103*, T cruzi growth-3 84, NIH3T3 tox 29 and 3T3 cytotox 2 43*.
O=C(C1CC1)N1CC[C@@H]2[C@@H](CO)Nc3ccc(-c4ccc(F)cc4)cc3[C@@H]21 was read as Pf Dd2 growth 2, KDM4C inh 1 and T cruzi growth-1 84.
Screening C/C=C/c1ccc2c(c1)O[C@H](CN(C)Cc1cncnc1)[C@@H](C)CN([C@H](C)CO)S2(=O)=O returned Pf Dd2 growth 14, KDM4C inh 0 and IDH1 R132H inh 0.
Screening CCCN1[C@@H]2c3ccc(-c4ccccc4F)c(=O)n3C[C@@H]2[C@@H](CO)[C@@H]1C(=O)NCC returned Pf Dd2 growth 8, KDM4C inh 2, T cruzi growth-1 98*, T cruzi growth-2 21, T cruzi growth-3 -15, NIH3T3 tox 4 and 3T3 cytotox 2 -6.

Source: PubChem BioAssay (Broad Institute)
